Data on 22 compounds can be found in ChEMBL document CHEMBL4811236, “New class of hantaan virus inhibitors based on conjugation of the isoindole fragment to (+)-camphor or (-)-fenchone hydrazonesv” (Bioorg Med Chem Lett, 2021).

A short description of data set [1]: Cytotoxicity against human HEK293T cells measured after 72 hrs by MTT assay. It is filed as cell-based, HEK-293T. The essentials: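 HEK293T cells were exposed to compounds for 72 h. CC50 was the concentration causing 50% cell death, reported as M ± I95, n = 3.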
A general note: Formazan colour is commonly taken as a measure of viable cells.

A short description of data set [2]: Selective index, ratio of CC50 for HEK293T cells to IC50 for antiviral activity against pseudotyped recombinant vesicular stomatitis virus delta G Gn-Gc infected HEK293T cells. Particulars: human, read-out: Ratio CC50/IC50; call rule not given here. The data set is classed as toxicity. The essentials:
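Selectivity index was calculated as CC50 (HEK293T, 72 h exposure) divided by IC50 against rVSV-ΔG-Gn-Gc pseudovirus in HEK293T cells.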

Data set [3] is described as follows: Selective index, ratio of CC50 for MDCK cells to IC50 for Hantaan 76-118. The data set is classed as toxicity. Particulars: dog, read-out: Ratio CC50/IC50.
Data set [4] deals with Vesicular stomatitis virus. Description: Antiviral activity against pseudotyped recombinant vesicular stomatitis virus delta G Gn-Gc infected HEK293T cells assessed as reduction in virus replication incubated for 48 hrs by luminescence assay. It is filed as functional, organism-based. Particulars: HEK-293T. The essentials: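 Gn-Gc-pseudotyped VSV-ΔG particles were made by transfecting HEK293T cells with a Hantaan 76–118 Gn-Gc plasmid, adding VSV-ΔG-G after 48 h, and harvesting the supernatant 48 h later. Pseudovirus (500,000 RLU) was preincubated with a range of compound concentrations for 1 h, then a HEK293T cell suspension was added. IC50 reported as M ± I95, n = 3.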

The subject of data set [5] is Orthohantavirus hantanense. Nature of the data set: Antiviral activity against Hantaan 76-118 pseudovirus infected in MDCK cells assessed as reduction in virus replication incubated for 48 hrs by luminescence assay. The data set is classed as functional, organism-based. The note with it: for pIC50: Orthohantavirus hantanense, 76-118, MDCK, 48 h, read-out: IC50; for IC50: mdck.

A short description of data set [6]: Cytotoxicity against MDCK cells by MTT assay. It is filed as cell-based, Canis lupus familiaris. The note with it: dog.
For data set [7], the system named is Orthohantavirus hantanense. Description: Antiviral activity against HTNV strain 76-118 infected african green monkey Vero E6 cells measured after 3 days by plaque-formation assay. It is filed as functional, organism-based. Particulars: 76-118, Vero C1008, 72 h.

Molecules are shown by their SMILES. pEC50, pIC50: −log10 of the molar value.

In general, CC50 refers to the concentration that lowers cell viability or growth by half. By pIC50 is commonly meant the negative decadic logarithm of the IC50, by convention in mol/L. On to `CSc1nc2[nH]nc([N+](=O)[O-])c(=O)n2n1`, for which the CC50 at 72 h in data set [1] worked out at 1510 µM. For the same compound, the values for the selectivity ratio in data set [2] and in data set [3] were 4 and 26, respectively. The negative-log IC50 (pIC50) in data set [4] was 3.39; in data set [5] it was 4.85. In data set [6], this compound gave a CC50 at 336 h of 368 µM.

Consider `CC1(C)[C@@H]2CC[C@@]1(C)/C(=N/NC(=O)c1ccccc1)C2`, for which it took 1100 µM to reach half-maximal cytotoxicity in data set [1] (CC50 at 72 h). For the same compound, the negative logarithm of the IC50 (pIC50) in data set [4] is 3.11. Further, the IC50 entry in data set [5] was “Not Active”. Also, the CC50 at 336 h in data set [6] is above 150 µM.

Turning to `CC1(C)[C@@H]2CC[C@@]1(C)/C(=N/NC(=O)c1cccc3c1C(=O)N(Cc1ccccc1)C3)C2`, in data set [5], the IC50 entry is on record as “Not Active”. This compound showed a CC50 at 336 h in data set [6] above 300 µM.

In general, pEC50 refers to the EC50 on a negative log10 scale, so that one unit is a factor of ten. With `O=c1c2ncn([C@@H]3O[C@H](CO)[C@@H](O)[C@H]3O)c2ncn1-c1cccc(F)c1`, the pEC50 in data set [7] was 4.03.

As to `CCN1CC23C=CC(O2)C(C(=O)N/N=C2\C[C@H]4CC[C@]2(C)C4(C)C)C3C1=O` (mixture of isomers), the cytotoxic concentration (CC50) at 72 h in data set [1] stood at 1070 µM. Besides, in data set [4], the pIC50 was 3.10. Further, the IC50 entry in data set [5] is given as “Not Active”. Also, in data set [6], the CC50 at 336 h was determined as 250 µM.

For `CC12C=CC3(CN(Cc4ccccc4)C(=O)C3C1C(=O)N/N=C1\C[C@H]3CC[C@]1(C)C3(C)C)O2` (mixture of isomers), the cytotoxic concentration (CC50) at 72 h in data set [1] turned out to be 335 µM. In addition, the selectivity ratio in data set [2] is 2; in data set [3], 7. Besides, the pIC50 in data set [4] was 3.83; in data set [5], 4.48. In addition, the CC50 at 336 h in data set [6] was 245 µM.

In turn, `COCCN1CC23C=CC(O2)C(C(=O)N/N=C2\C[C@H]4CC[C@]2(C)C4(C)C)C3C1=O` (mixture of isomers) registered a CC50 at 72 h in data set [1] of 1030 µM. For the same compound, in data set [4], the negative-log IC50 (pIC50) was below 3.10. For the same compound, in data set [5], the IC50 result is “Not Active”. In data set [6], half-maximal cytotoxicity (CC50 at 336 h) was put at 250 µM.

`CC12C=CC3(CN(c4ccccc4)C(=O)C3C1C(=O)N/N=C1\C[C@H]3CC[C@]1(C)C3(C)C)O2` (mixture of isomers) had a CC50 at 72 h in data set [1] of 448 µM. The selectivity ratio was found to be 4 in data set [2] and 10 in data set [3]. The pIC50 is 4.02 in data set [4] and 4.85 in data set [5]. In addition, the midpoint of cytotoxicity in data set [6], the CC50 at 336 h, lay at 142 µM.

For `COc1ccc(N2CC34C=CC(C)(O3)C(C(=O)N/N=C3\C[C@H]5CC[C@]3(C)C5(C)C)C4C2=O)cc1` (mixture of isomers), in data set [3], the selectivity ratio came to 6. In addition, the pIC50 in data set [5] is 4.72. Further, in data set [6], the midpoint of cytotoxicity, the CC50 at 336 h, lay at 120 µM.

Regarding `CC1(C)[C@@H]2CC[C@@]1(C)/C(=N/NC(=O)C1C3C=CC4(CN(Cc5ccccc5)C(=O)C14)O3)C2` (mixture of isomers), the CC50 at 72 h in data set [1] was 860 µM. Also, the negative-log IC50 (pIC50) in data set [4] was 3.12. The IC50 entry in data set [5] is given as “Not Active”. The compound also displayed a CC50 at 336 h in data set [6] of 250 µM.

The compound `COc1ccc(N2CC34C=CC(C)(O3)C(C(=O)N/N=C3\C(C)(C)[C@H]5CC[C@]3(C)C5)C4C2=O)cc1` (mixture of isomers) had a CC50 at 72 h in data set [1] of 152 µM. Also, the selectivity ratio worked out at 2 in data set [2] and 9 in data set [3]. The results for the negative logarithm of the IC50 (pIC50) in data set [4] and in data set [5] were 4.13 and 4.52, respectively. The same compound showed a CC50 at 336 h in data set [6] of 292 µM.

Turning to `CC12C=CC3(CN(c4ccc(Br)cc4)C(=O)C3C1C(=O)N/N=C1\C[C@H]3CC[C@]1(C)C3(C)C)O2` (mixture of isomers), in data set [1], the cytotoxic concentration (CC50) at 72 h is 175 µM. Moreover, the pIC50 in data set [4] was 3.92. Moreover, the IC50 entry in data set [5] is given as “Not Active”. Besides, it took 78 µM to reach half-maximal cytotoxicity in data set [6] (CC50 at 336 h).

Consider `CC12C=CC3(CN(c4ccccc4)C(=O)C3C1C(=O)N/N=C1\CC3CCC1C3)O2` (mixture of isomers), for which, in data set [3], the selectivity ratio was found to be 9. Further, the pIC50 in data set [5] is 4.55. The same compound returned a CC50 at 336 h in data set [6] of 269 µM.

`CCC12C=CC3(CN(c4ccccc4)C(=O)C3C1C(=O)N/N=C1\C(C)(C)[C@H]3CC[C@]1(C)C3)O2` (mixture of isomers): in data set [3], the selectivity ratio was 3. Further, the pIC50 in data set [5] is 4.40. Also, the CC50 at 336 h in data set [6] is 120 µM.

Take `CC12C=CC3(CN(c4ccc(Br)cc4)C(=O)C3C1C(=O)N/N=C1\C(C)(C)[C@H]3CC[C@]1(C)C3)O2` (mixture of isomers): it took 78 µM to reach half-maximal cytotoxicity in data set [1] (CC50 at 72 h). For the same compound, the pIC50 in data set [4] was 4.19. The IC50 result in data set [5] is listed as “Not Active”. This compound had a CC50 at 336 h in data set [6] of 80 µM.

As for `CC12C=CC3(CN(CCc4ccccc4)C(=O)C3C1C(=O)N/N=C1\C[C@H]3CC[C@]1(C)C3(C)C)O2` (mixture of isomers), the CC50 at 72 h in data set [1] is 216 µM. The figures for the selectivity ratio in data set [2] and in data set [3] were 3 and 4, respectively. Also, the pIC50 in data set [4] was 4.16; in data set [5], 4.38. This compound registered a cytotoxic concentration (CC50) at 336 h in data set [6] of 195 µM.

Regarding `CCCCN1CC23C=CC(C)(O2)C(C(=O)N/N=C2\C[C@H]4CC[C@]2(C)C4(C)C)C3C1=O` (mixture of isomers), the selectivity ratio in data set [3] worked out at 9. In data set [5], the negative-log IC50 (pIC50) was 4.59. Besides, the half-maximal cytotoxic concentration (CC50) at 336 h in data set [6] amounted to 246 µM.

As for `CC1(C)[C@@H]2CC[C@@]1(C)/C(=N/NC(=O)C1C3OC4(CN(c5ccccc5)C(=O)C14)C1OC31)C2` (mixture of isomers), the half-maximal cytotoxic concentration (CC50) at 72 h in data set [1] is 1040 µM. The selectivity ratio in data set [2] and in data set [3] was 5 throughout. Moreover, the negative logarithm of the IC50 (pIC50) was 3.71 in data set [4] and 4.43 in data set [5]. For the same compound, in data set [6], the midpoint of cytotoxicity, the CC50 at 336 h, lay at 195 µM.

`CC12CCC3(CN(c4ccccc4)C(=O)C3C1C(=O)N/N=C1\C[C@H]3CC[C@]1(C)C3(C)C)O2` (mixture of isomers) had a CC50 at 72 h in data set [1] of 1450 µM. Moreover, the selectivity ratio in data set [2] amounted to 3; in data set [3] it was 6. Besides, the values for the pIC50 in data set [4] and in data set [5] were 3.43 and 4.70, respectively. In data set [6], this compound displayed a CC50 at 336 h of 130 µM.

Regarding `CC12C=CC3(CN(c4ccccc4)C(=O)C3C1C(=O)N/N=C1\C(C)(C)[C@H]3CC[C@]1(C)C3)O2` (mixture of isomers), the CC50 at 72 h in data set [1] came out at 1180 µM. The values for the selectivity ratio in data set [2] and in data set [3] were 3 and 140, respectively. Besides, the figures for the negative logarithm of the IC50 (pIC50) in data set [4] and in data set [5] were 3.37 and 5.12, respectively. For the same compound, half-maximal cytotoxicity in data set [6] (CC50 at 336 h) was put at 1060 µM.

In data set [1], `CC(C)N1CC23C=CC(C)(O2)C(C(=O)N/N=C2\C[C@H]4CC[C@]2(C)C4(C)C)C3C1=O` (mixture of isomers) came in with a 50% cytotoxic concentration (CC50) at 72 h above 2500 µM. Moreover, the selectivity ratio amounted to 5 in data set [2] and 3 in data set [3]. Besides, the pIC50 in data set [4] is 3.33; in data set [5], 4.04. In data set [6], this compound registered a CC50 at 336 h of 250 µM.

Regarding `NC(=O)c1ncn([C@@H]2O[C@H](CO)[C@@H](O)[C@H]2O)n1` [RIBAVIRIN], in data set [5], the IC50 result was “Not Active”. For the same compound, in data set [6], the CC50 at 336 h came to 20 µM.
